The values below come from ChEMBL document CHEMBL1148040, “New lignans from Anogeissus acuminata with HIV-1 reverse transcriptase inhibitory activity” (J Nat Prod, 1994).

Test [1] has as its system LNCaP. Briefly: Cytotoxicity against human LNCAP cells. It is filed as functional. The following applies: read-out: ED50 (the source's name).
Test [2] can be described thus: Cytotoxicity against human BC1 cells. The test is classed as functional. Conditions: read-out: ED50 (the source's name); call rule not given here.
Test [3] is described as follows: Cytotoxicity against human Col1 cells. The test is classed as functional. The following applies: read-out: ED50 (the source's name).
In test [4] the test system is Lu1. Put plainly: Cytotoxicity against human Lu1 cells. It is filed as functional. Conditions: read-out: ED50 (the source's name).
Test [5] is described as follows: Cytotoxicity against human U373 cells. It is filed as functional, U-373MG ATCC. Conditions: U373 MG, read-out: ED50 (the source's name).
Test [6] relates to HT-1080. Briefly: Cytotoxicity against human HT1080 cells. It is filed as functional. Conditions: read-out: ED50 (the source's name).
The target in test [7] is Human immunodeficiency virus type 1 reverse transcriptase (Human immunodeficiency virus 1) (UniProt Q72547). Put plainly: Inhibition of HIV1 reverse transcriptase at 80 ug/ml. The method, boiled down: (§1)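 HIV-1 reverse transcriptase inhibition, run by an assay procedure the authors described earlier. Each test concentration was run in duplicate in three separate experiments, and the reported value is the average of the three experiments.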

For test [8] the target is unchanged. Briefly: Inhibition of HIV1 reverse transcriptase at 100 ug/ml. Put shortly: as §1
Test [9] is described as follows: Cytotoxicity against human KBV1 cells in presence of vinblastine. It is filed as functional. The following applies: KB-V1, read-out: ED50 (the source's name).
Test [10] deals with SK-MEL-2. Put plainly: Cytotoxicity against human SK-MEL-2 cells. It is filed as functional. Conditions: read-out: ED50 (the source's name).
Test [11] in a line: Cytotoxicity against human KBV1 cells in absence of vinblastine. It is filed as functional. The following applies: KB-V1, read-out: ED50 (the source's name).
The subject of test [12] is KB. Put plainly: Cytotoxicity against human KB cells. Conditions: read-out: ED50 (the source's name). The test is classed as functional.
The target of test [13] is Human immunodeficiency virus type 1 reverse transcriptase (Human immunodeficiency virus 1) (UniProt Q72547). Briefly: Inhibition of HIV1 reverse transcriptase at 200 ug/ml. Put shortly: as §1
Test [14] has the same target. Briefly: Inhibition of HIV1 reverse transcriptase at 60 ug/ml. Put shortly:
as §1

Test [15] concerns ZR-75-1. Put plainly: Cytotoxicity against human ZR-75-1 cells. The test is classed as functional. Conditions: read-out: ED50 (the source's name).
Test [16] deals with T1, Human immunodeficiency virus type 1 reverse transcriptase (Human immunodeficiency virus 1, UniProt Q72547). Put plainly: Inhibition of HIV1 reverse transcriptase. The method, boiled down: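 HIV-1 RT inhibition was measured by a previously published method. Each value is the mean of three experiments, each run in duplicate. Test levels reached 250 µg/ml in the assay mixture.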

Test [17] addresses Human immunodeficiency virus type 1 reverse transcriptase (Human immunodeficiency virus 1) (UniProt Q72547). Briefly: Inhibition of HIV1 reverse transcriptase at 20 ug/ml. Put shortly: as §1
Test [18] has the same target. Briefly: Inhibition of HIV1 reverse transcriptase at 40 ug/ml. The method, boiled down: as §1
Test [19] concerns P388. Put plainly: Cytotoxicity against mouse P388 cells. It is filed as functional. Conditions: read-out: ED50 (the source's name).
Test [20] relates to A-431. Briefly: Cytotoxicity against human A431 cells. The test is classed as functional. Conditions: read-out: ED50 (the source's name).
In test [21] the target is Human immunodeficiency virus type 1 reverse transcriptase (Human immunodeficiency virus 1) (UniProt Q72547). Briefly: Inhibition of HIV1 reverse transcriptase at 150 ug/ml. Put shortly:
as §1

Test [22] has as its target T1, Human immunodeficiency virus type 1 reverse transcriptase. Put plainly: Inhibition of drug-resistant HIV1 reverse transcriptase.
Test [23] has as its target Human immunodeficiency virus type 1 reverse transcriptase (Human immunodeficiency virus 1) (UniProt Q72547). Put plainly: Inhibition of HIV1 reverse transcriptase at 250 ug/ml. Put shortly:
as §1

Test [24] can be described thus: Inhibition of HIV2 reverse transcriptase. More on the design: species or system Human immunodeficiency virus 2.

Values after ≈ are worked out from the molar mass of the structure shown.

What is called inhibition is how much of the control response was suppressed. As usually defined, the IC50 is the concentration that gives 50% inhibition. In the case of `C=C(Cc1ccc(O)cc1)C(=C)Cc1ccc(O)cc1` [ANOLIGNAN B], the EC50 in test [1] was 8.7 µg/mL (≈ 32.7 µM); in [2], 5.1 µg/mL (≈ 19.1 µM); in test [3] it was 18 µg/mL (≈ 67.6 µM); in test [4], 11.1 µg/mL (≈ 41.7 µM); in test [5], 5.7 µg/mL (≈ 21.4 µM); in test [6], 4.7 µg/mL (≈ 17.6 µM). Further, the EC50 in [9] is > 20 µg/mL; in [10], 19 µg/mL (≈ 71.3 µM); in test [11], > 20 µg/mL; in [12], > 20 µg/mL; in test [15], > 20 µg/mL; in test [19], 1 µg/mL (≈ 3.75 µM). Also, in test [20], the EC50 was > 20 µg/mL. Besides, the inhibition is 20.9% in test [7]; 27.4% in test [8]; 32.9% in [13]; 25.5% in [14]; 10% in test [17]; 17.7% in [18]. The same compound yielded an inhibition in test [21] of 31.2%. Besides, in test [16] (read-out: IC50 (converted)), the IC50 was 4020 µM.
Regarding `C[C@@H]1[C@H](C)[C@H](c2ccc(O)cc2)O[C@@H]1c1ccc(O)cc1` [ANOLIGNAN C], the EC50 was 10.8 µg/mL (≈ 38 µM) in test [1]; > 20 µg/mL in [2]; 16.8 µg/mL (≈ 59.1 µM) in test [3]; 15.8 µg/mL (≈ 55.6 µM) in test [4]; 18.5 µg/mL (≈ 65.1 µM) in test [5]; 13.1 µg/mL (≈ 46.1 µM) in [6]. For the same compound, the EC50 in test [9] is > 20 µg/mL; in test [10], 7.6 µg/mL (≈ 26.7 µM); in test [11], > 20 µg/mL; in test [12], > 20 µg/mL; in [15], 6.1 µg/mL (≈ 21.5 µM); in [19] it was > 20 µg/mL. In addition, the EC50 in test [20] was > 20 µg/mL. In addition, the IC50 result in test [16] is listed as “Not Active”.
Consider `C=C(Cc1ccc2c(c1)OCO2)C(=C)Cc1ccc(O)cc1O` [ANOLIGNAN A], for which the figures for the IC50 in test [22], in test [24] and in [16] (read-out: IC50 (converted)) were 342 µM, 156.9 µg/mL (≈ 506 µM) and 195 µM, respectively. Further, the EC50 is 10.8 µg/mL (≈ 34.8 µM) in test [1]; 4.3 µg/mL (≈ 13.9 µM) in [2]; 16.8 µg/mL (≈ 54.1 µM) in test [3]; 15.8 µg/mL (≈ 50.9 µM) in test [4]; 13.5 µg/mL (≈ 43.5 µM) in test [5]; 13.1 µg/mL (≈ 42.2 µM) in test [6]. The EC50 in test [9] was > 20 µg/mL; in test [10], 7.6 µg/mL (≈ 24.5 µM); in test [11] it was > 20 µg/mL; in [12] it was > 20 µg/mL; in [15], 6.1 µg/mL (≈ 19.7 µM); in test [19], > 20 µg/mL. Besides, the EC50 in [20] is > 20 µg/mL. The inhibition in test [23] was determined as 97.4%; in test [7], 68.3%; in test [8] it was 73.9%; in test [13], 92.8%; in test [14], 51.5%; in test [17], 4.1%. Further, the inhibition in test [18] was 33.8%; in [21], 80.8%.
Consider `COc1cc(C[C@@H](CO)[C@H](CO)Cc2ccc(O)c(OC)c2)ccc1O` [(+)-SECOISOLARICIRESINOL], for which the IC50 result in [16] is on record as “Not Active”.
